Assay results: ChEMBL document CHEMBL2029242 (J Med Chem, 2012)
Calls of active or inactive are those of the source. No cut-off for these calls is given here.

Tests used:
Cytochrome P450 2C19 = Cytochrome P450 2C19 (Homo sapiens, UniProt P33261); test: Inhibition of human CYP2C19; type: ADME
In short: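 Pooled human liver microsomes (0.25 mg/mL) with NADPH (1 mM) and five pooled probe substrates (testosterone, diclofenac, dextromethorphan, mephenytoin, phenacetin). Test compound ran at eight concentrations, 0.31−40 μM, 20 min at 37 °C, with pooled control inhibitors in parallel. Isoform-specific metabolites were measured by LC-MS/MS.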

Mus musculus = test: Inhibition of BRAF V600E mutant-mediated MEK phosphorylation in human COLO205 cells xenografted in athymic nude mouse at 30 mg/kg, po after 2 hrs; type: functional; conditions: COLO 205, 2 h
In short: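 Mice bearing Colo-205 xenografts got one oral dose in 22% HPβCD; vehicle controls were run. Tumors were collected at time points over 24 h and lysed. pMEK and total MEK in the lysates were measured by immunoblotting and ELISA, and pMEK was normalized to total MEK.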

[1] = Cmax in Sprague-Dawley rat at 10 mg/kg, po; type: ADME, organism-based; set-up: dose 10 mg/kg, route oral; conditions: in vivo
In short: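 Single-dose PK. Rats: male Sprague−Dawley, jugular-catheterized, 1 mg/kg iv in 3:1 PEG400/water (n = 2) and 10 mg/kg po in Pharmatek #6 (n = 3). Female athymic nude mice: 100 mg/kg po in Pharmatek #6 (n = 3). Beagle dogs and male cynomolgus monkeys (n = 3): crossover, 1 mg/kg iv and 10 mg/kg po in 22% HPβCD, overnight fast. Plasma LC-MS/MS to 24 h; noncompartmental parameters, mean ± SD.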

[2] = molecular target: Macrophage colony-stimulating factor 1 receptor (Homo sapiens, UniProt P07333); test: Inhibition of CSF1R in human HEK293 cells after 1 hr by competition binding assay; type: cell-based
In short: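 Unbound kinase was captured on immobilized affinity ligand and quantified by qPCR. Kd came from eleven serial 3-fold dilutions, as the mean of duplicates.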

Liver microsomes = test: Intrinsic clearance in human liver microsomes; type: ADME, Microsome
In short: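 Pooled liver microsomes (0.5 mg/mL) were premixed with 0.1 M phosphate buffer pH 7.4, 6.5 mM MgCl2 and test compound (1 μM final, 0.2% DMSO). NADPH (1 mM) started the reaction at 37 °C, in duplicate. Minus-NADPH and testosterone controls were included. Aliquots were taken at 0, 5, 15, 30 and 60 min and quenched in acetonitrile containing internal standard.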

COLO 205 = test: Antitumor activity against human COLO205 cells xenografted in athymic nude mouse at 100 mg/kg, po bid for 14 days; type: functional, organism-based; set-up: dose 100 mg/kg
In short: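 Athymic nude mice carried subcutaneous flank Colo-205 xenografts (1 × 10^6 cells), randomized at 150−200 mm3 (n = 10/group). Oral dosing BID for 14 days in 22% HPβCD against vehicle controls. Caliper volumes W2(L/2) taken three times weekly. Partial regression: volume fell in ≥3 successive measurements to below the starting volume while the tumor stayed palpable.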

PC-3 = test: Cytotoxicity against human PC3 cells expressing wild type BRAF after 72 hrs by cell titer blue assay; type: functional, cell-based; conditions: PC-3, 72 h
In short: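 Cells were grown in ATCC-recommended media and kept overnight in 0.5% serum. They were then exposed to compound for 72 h, and Cell Titer Blue was added for 3 h. EC50 came from fluorometric concentration−response curves, run in duplicate and repeated at least once.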

[3] = molecular target: Mitogen-activated protein kinase 3 (Homo sapiens, UniProt P27361); test: Inhibition of ERK1 in human HEK293 cells after 1 hr by competition binding assay; type: cell-based
In short: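 KINOMEscan competition binding. Binding reactions ran at rt for 1 h. Unbound kinase was captured on an immobilized affinity ligand and quantified by qPCR. Each kinase was tested individually.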

Mitogen-activated protein kinase 3, sequence (P27361 whole entry): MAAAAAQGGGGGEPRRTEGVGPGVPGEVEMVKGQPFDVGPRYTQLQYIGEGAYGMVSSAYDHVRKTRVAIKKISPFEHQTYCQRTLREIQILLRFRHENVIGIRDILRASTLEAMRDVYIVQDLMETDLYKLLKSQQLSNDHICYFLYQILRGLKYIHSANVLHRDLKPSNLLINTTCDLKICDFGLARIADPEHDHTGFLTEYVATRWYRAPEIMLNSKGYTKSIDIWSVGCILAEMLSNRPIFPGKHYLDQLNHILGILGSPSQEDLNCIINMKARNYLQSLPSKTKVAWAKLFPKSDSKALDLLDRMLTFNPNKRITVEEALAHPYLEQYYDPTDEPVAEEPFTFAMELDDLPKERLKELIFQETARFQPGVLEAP
Cytochrome P450 2C19, sequence (P33261 whole entry, canonical isoform): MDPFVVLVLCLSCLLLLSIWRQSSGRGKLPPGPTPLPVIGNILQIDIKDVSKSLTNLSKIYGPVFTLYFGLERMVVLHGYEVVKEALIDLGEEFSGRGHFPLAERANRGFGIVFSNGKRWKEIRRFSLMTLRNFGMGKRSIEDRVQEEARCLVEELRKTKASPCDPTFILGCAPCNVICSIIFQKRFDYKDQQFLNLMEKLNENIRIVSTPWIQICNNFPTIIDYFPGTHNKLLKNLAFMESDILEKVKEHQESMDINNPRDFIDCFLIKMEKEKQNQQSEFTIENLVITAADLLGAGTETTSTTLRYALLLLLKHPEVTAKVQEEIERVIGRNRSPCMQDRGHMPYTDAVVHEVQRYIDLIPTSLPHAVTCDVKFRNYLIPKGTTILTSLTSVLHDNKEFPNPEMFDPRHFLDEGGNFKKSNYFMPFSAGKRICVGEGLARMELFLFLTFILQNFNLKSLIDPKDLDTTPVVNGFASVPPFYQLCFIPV
Macrophage colony-stimulating factor 1 receptor, sequence (P07333 whole entry): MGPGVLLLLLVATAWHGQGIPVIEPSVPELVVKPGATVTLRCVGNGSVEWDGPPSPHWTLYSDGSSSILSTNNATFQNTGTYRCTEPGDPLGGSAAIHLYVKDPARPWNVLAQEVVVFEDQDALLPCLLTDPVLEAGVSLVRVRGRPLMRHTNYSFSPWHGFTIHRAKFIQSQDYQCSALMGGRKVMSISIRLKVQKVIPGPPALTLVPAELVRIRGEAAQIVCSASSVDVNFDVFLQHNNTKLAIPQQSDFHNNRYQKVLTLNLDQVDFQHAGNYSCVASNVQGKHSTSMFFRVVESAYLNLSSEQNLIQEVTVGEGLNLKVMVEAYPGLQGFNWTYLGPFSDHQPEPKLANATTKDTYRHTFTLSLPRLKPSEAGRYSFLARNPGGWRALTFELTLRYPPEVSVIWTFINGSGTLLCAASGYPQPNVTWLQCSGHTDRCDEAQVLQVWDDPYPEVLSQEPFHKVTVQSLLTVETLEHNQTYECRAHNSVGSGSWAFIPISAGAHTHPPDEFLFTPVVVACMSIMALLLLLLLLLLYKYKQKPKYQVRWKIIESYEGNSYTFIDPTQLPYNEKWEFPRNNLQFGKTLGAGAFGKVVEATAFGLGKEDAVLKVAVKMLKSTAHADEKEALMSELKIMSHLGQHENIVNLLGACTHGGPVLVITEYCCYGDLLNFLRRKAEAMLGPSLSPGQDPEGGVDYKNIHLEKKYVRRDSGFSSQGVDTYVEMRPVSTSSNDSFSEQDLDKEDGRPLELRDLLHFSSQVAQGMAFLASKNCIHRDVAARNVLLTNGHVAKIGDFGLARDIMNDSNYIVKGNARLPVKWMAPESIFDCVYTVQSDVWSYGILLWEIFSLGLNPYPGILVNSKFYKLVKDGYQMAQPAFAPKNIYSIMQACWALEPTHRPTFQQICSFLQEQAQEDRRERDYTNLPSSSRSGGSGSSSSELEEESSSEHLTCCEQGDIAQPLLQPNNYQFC

- IC50 (Cytochrome P450 2C19): 3.4 µM
- Cmax [1]: 6.5 µM
- Kd [2]: 0.009 µM
- CLH (Liver microsomes): < 23 µL/min/mg
- Kd [3]: > 10 µM
SMILES: COc1cc2ncnc(Oc3cccc(NC(=O)Nc4cc(C(C)(C)C(F)(F)F)on4)c3)c2cc1OC [CEP-32496]
- inhibition in vivo at 30 mg/kg (Mus musculus): 50%
- Activity (COLO 205): Active
- EC50 (PC-3): 6.26 µM
